In series [1] the test system is Salmonella enteritidis. In words: Antibacterial activity against Salmonella enteritidis ATCC 14028 infected in mouse J774 cells assessed as reduction in intracellular bacterial cells at 2 times MIC incubated for 24 hrs followed by re-plating on TSA plate and measured after 18 to 22 hrs relative to control. In kind it is functional, Salmonella enterica subsp. enterica serovar Enteritidis. More on the design: scale not given: the % may be the effect or the level left. Put shortly:
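J774 murine macrophages infected with Salmonella enteritidis ATCC 14028, then treated at 2×MIC for 24 h, in triplicate. Read-out is the percent reduction in intracellular colony forming units versus the untreated control.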

Series [2] deals with Staphylococcus aureus. In words: Antibacterial activity against methicillin-resistant Staphylococcus aureus NRS123-USA400 clinical isolates over 14 serial passages by broth microdilution assay. In kind it is functional, organism-based. Put shortly: (§1)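 MRSA USA400 was serially passaged over a 14-day period in the presence of each compound or control antibiotic. MIC was determined by broth microdilution after each passage. A four-fold rise in MIC was taken as a sign of resistance.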

Series [3] in a line: Stability in human liver microsomes assessed as compound remaining measured immediately in presence of NADPH by LC/MS/MS analysis. In kind it is ADME, Microsome. Conditions: read-out: Stability. Put shortly: (§2)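 Two independent runs (1st and 2nd) were done at each time point, and the mean percent remaining is reported. Incubations were run both with and without NADPH. Half-life and intrinsic clearance (Clint) were derived from the time-course data.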

The nature of series [4]: Stability in human liver microsomes assessed as compound remaining incubated for 30 mins in presence of NADPH by LC/MS/MS analysis. The series is classed as ADME, Microsome. Particulars: read-out: Stability. The essentials: as §2
On the technique in general: Microsomes from liver hold many membrane-bound enzymes, among them those of drug oxidation.

Series [5] in a line: Stability in human liver microsomes assessed as compound remaining incubated for 45 mins in presence of NADPH by LC/MS/MS analysis. The series is classed as ADME, Microsome. Particulars: read-out: Stability. Put shortly: as §2
Series [6] in a line: Stability in human liver microsomes assessed as compound remaining incubated for 60 mins in presence of NADPH by LC/MS/MS analysis. The series is classed as ADME, Microsome. Conditions: read-out: Stability. The essentials: as §2
Series [7] is described as follows: Stability in human liver microsomes assessed as compound remaining incubated for 15 mins in absence of NADPH by LC/MS/MS analysis. The series is classed as ADME, Microsome. Conditions: read-out: Stability.
Series [8] in a line: Stability in human liver microsomes assessed as compound remaining incubated for 30 mins in absence of NADPH by LC/MS/MS analysis. The series is classed as ADME, Microsome. Particulars: read-out: Stability. The essentials:
as §2

Series [9] can be described thus: Stability in human liver microsomes assessed as compound remaining incubated for 45 mins in absence of NADPH by LC/MS/MS analysis. The series is classed as ADME, Microsome. Particulars: read-out: Stability. Put shortly: as §2
Series [10] is described as follows: Stability in human liver microsomes assessed as compound remaining incubated for 60 mins in absence of NADPH by LC/MS/MS analysis. In kind it is ADME, Microsome. Conditions: read-out: Stability. Put shortly: as §2
The nature of series [11]: Half life in human liver microsomes in presence of NADPH by LC/MS/MS analysis. The series is classed as ADME, Microsome.
Series [12] is described as follows: Half life in human liver microsomes in absence of NADPH by LC/MS/MS analysis. The series is classed as ADME, Microsome.
Series [13] is described as follows: Intrinsic clearance in human liver microsomes in presence of NADPH by LC/MS/MS analysis. The series is classed as ADME, Microsome. Conditions: read-out: CLH.
Series [14] is described as follows: Apparent permeability across apical to basolateral side in human Caco2 cells after 2 hrs by LC/MS/MS analysis. In kind it is ADME, cell-based. Particulars: Caco-2. (In general: Caco-2 cells form a polarised layer with tight junctions and transporters.)
Series [15] is described as follows: Apparent permeability across basolateral to apical side in human Caco2 cells after 2 hrs by LC/MS/MS analysis. The series is classed as ADME, cell-based. Conditions: Caco-2.
Series [16] in a line: Efflux ratio of apparent permeability across basolateral to apical side over apical to basolateral side in human Caco2 cells after 2 hrs by LC/MS/MS analysis. Conditions: Caco-2. In kind it is ADME, cell-based.
Series [17] can be described thus: Half life in Sprague-Dawley rat at 5 mg/kg, iv administered as bolus dose measured over 12 hrs by LC-MS/MS analysis. The series is classed as ADME, organism-based. Conditions: in vivo.
Series [18] in a line: Clearance in Sprague-Dawley rat at 5 mg/kg, iv administered as bolus dose measured over 12 hrs by LC-MS/MS analysis. In kind it is ADME, organism-based. Particulars: in vivo.
In series [19] the test system is Staphylococcus aureus. The series can be described thus: Potency index, ratio of compound effect to vancomycin effect for antibiofilm activity against methicillin-resistant Staphylococcus aureus NRS384-USA300 clinical isolates at 0.5 times MIC. In kind it is functional.
For series [20], the system named is Staphylococcus aureus. The series can be described thus: Antibacterial activity against methicillin-resistant Staphylococcus aureus NRS123-USA400 clinical isolates assessed as ratio of MIC after and before 8 serial passages by broth microdilution assay. The series is classed as functional. The essentials:
as §1
(In general: Dilution methods test growth across graded concentrations, often in twofold steps.)

For series [21], the system named is Staphylococcus aureus. The series can be described thus: Antibacterial activity against methicillin-resistant Staphylococcus aureus NRS123-USA400 clinical isolates assessed as ratio of MIC after and before 14 serial passages by broth microdilution assay. The series is classed as functional. The essentials:
as §1

In series [22] the test system is Staphylococcus aureus. The series can be described thus: Antibacterial activity against methicillin-resistant Staphylococcus aureus NRS123-USA400 clinical isolates assessed as ratio of MIC after and before 10 serial passages by broth microdilution assay. The series is classed as functional. Put shortly: as §1

Structures are written as SMILES. Activity calls are given as the source filed them. The calls are words filed in the database; no cut-off is given here.

One may read the half-life as how long it takes for the measured level to halve. Broadly, the Papp A→B is how fast a substance crosses the layer from the apical side. For orientation: Papp B→A means the apparent permeability from the basolateral to the apical side of a cell layer. What is called efflux ratio is a quotient of directional permeabilities that is used to spot active efflux. As a reminder, the clearance is a measure of how efficiently the substance is removed, as volume per time.

Take `C/C(=N\NC(=N)N)c1cnn(-c2ccc(C#CC3CCCC3)cc2)c1C`: in [1], the Activity was 98%. Besides, the result in [2] was Active. The remaining at 0 min in [3] is 100%. The remaining at 0.5 h in series [4] was 92%; in [8], 99%. Besides, the remaining at 0.75 h stood at 81% in series [5] and 99% in [9]. The remaining at 1 h in [6] came out at 82%; in [10], 91%. The remaining at 0.25 h in [7] was determined as 99%. Besides, the half-life is 3.23 h in series [11], 8.42 h in series [12] and 10.5 h in series [17]. Besides, in series [13], the microsomal CLint came out at 35.8 µL/min/mg. In [14], the Papp A→B at 2 h is 0.01 ×10⁻⁶ cm/s. The Papp B→A at 2 h in series [15] is 0.01 ×10⁻⁶ cm/s. Besides, in series [16], the efflux ratio at 2 h turned out to be 1. The compound also showed a clearance in [18] of 16.7 mL/min. Besides, in [19], the Ratio is listed as 2.

As to `C/C(=N\NC1=NCCN1)c1cnn(-c2ccc(C#CC3CCCC3)cc2)c1C`, the results for the Ratio in series [20] and in series [21] were 1 and 2, respectively. Moreover, in [3], the remaining at 0 min was determined as 100%. Besides, the results for the remaining at 0.5 h in [4] and in series [8] were 92% and 97%, respectively. Further, the remaining at 0.75 h in [5] was 79%; in series [9], 97%. Further, the remaining at 1 h in [6] stood at 79%; in series [10], 97%. In addition, in [7], the remaining at 0.25 h amounted to 98%. The half-life was 2.55 h in series [11] and 20.3 h in series [12]. Moreover, in series [13], the microsomal CLint amounted to 42.3 µL/min/mg. Also, the Papp A→B at 2 h in series [14] was 0.1 ×10⁻⁶ cm/s. The apparent permeability from basolateral to apical (Papp B→A) at 2 h in [15] stood at 0.15 ×10⁻⁶ cm/s. In addition, in series [16], the efflux ratio at 2 h came to 1.5.

On to `C/C(=N\NC(=N)N)c1cnn(-c2ccc(C#Cc3ccccc3)cc2)c1C`, for which the Activity in series [1] came out at 70%. Moreover, the Ratio in series [22] was 1.
